According to ChEMBL document CHEMBL5058577, “EUbOPEN Chemogenomics Library 2 (Multiplex)” (2022):

Tested on: HEK-293T
Assay: Multiplex assay against HEK293T
Type: toxicity, cell-based
Details: human
Summary of the method: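 Imaging took place on a CQ1 microscope at 37°C and 5% CO2 once compound had been added to live cells stained at seeding with Hoechst33342, BioTracker Green Microtubule Cytoskeleton Dye, MitoTracker Red and Annexin V Alexa Fluor 680. CellPathfinder machine-learning gating classed cells as Hoechst high-intensity objects or normal cells, classed normal cells as having healthy, pyknosed or fragmented nuclei, and classed pyknosed cells as mitotic or apoptotic. Tubulin, mitochondrial-mass and membrane-permeability phenotypes are per cents of the healthy-nucleus cells.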

[1] = 12 h, 1 µM, compound concentration 1 uM, replicate 1
[2] = 12 h, 1 µM, compound concentration 1 uM, replicate 2
[3] = 12 h, 10 µM, compound concentration 10 uM, replicate 1
[4] = 12 h, 10 µM, compound concentration 10 uM, replicate 2
[5] = 24 h, 1 µM, compound concentration 1 uM, replicate 1
[6] = 24 h, 1 µM, compound concentration 1 uM, replicate 2
[7] = 24 h, 10 µM, compound concentration 10 uM, replicate 1
[8] = 24 h, 10 µM, compound concentration 10 uM, replicate 2
[9] = 48 h, 1 µM, compound concentration 1 uM, replicate 1
[10] = 48 h, 1 µM, compound concentration 1 uM, replicate 2
[11] = 48 h, 10 µM, compound concentration 10 uM, replicate 1
[12] = 48 h, 10 µM, compound concentration 10 uM, replicate 2

O=C(NCCO)c1cccc(-c2cc(Nc3ccc(OC(F)(F)F)cc3)ncn2)c1
Population Apoptotic (%) [1]: 27%
Population Fragmented Nuclei (%) [1]: 7%
Population Healthy Nuclei (%) [1]: 78%
Population Hoechst High Intensity Objects (%) [1]: 8%
Population Membrane Permeable-Phenotype (%) [1]: 0%
Population Mitochondria Different-Phenotype (%) [1]: 47%
Population Mitotic Cells (%) [1]: 72%
Population Normal (%) [1]: 91%
Population Pyknosed Nuclei (%) [1]: 13%
Population Tubulin-Different-Phenotype (%) [1]: 23%
Total Cell Count [1]: 409
Population Apoptotic (%) [2]: 40%
Population Fragmented Nuclei (%) [2]: 4%
Population Healthy Nuclei (%) [2]: 77%
Population Hoechst High Intensity Objects (%) [2]: 6%
Population Mitochondria Different-Phenotype (%) [2]: 60%
Population Mitotic Cells (%) [2]: 59%
Population Normal (%) [2]: 93%
Population Pyknosed Nuclei (%) [2]: 17%
Population Tubulin-Different-Phenotype (%) [2]: 16%
Total Cell Count [2]: 262
Population Apoptotic (%) [3]: 55%
Population Fragmented Nuclei (%) [3]: 6%
Population Healthy Nuclei (%) [3]: 76%
Population Hoechst High Intensity Objects (%) [3]: 10%
Population Membrane Permeable-Phenotype (%) [3]: 0%
Population Mitochondria Different-Phenotype (%) [3]: 69%
Population Mitotic Cells (%) [3]: 44%
Population Normal (%) [3]: 89%
Population Pyknosed Nuclei (%) [3]: 17%
Population Tubulin-Different-Phenotype (%) [3]: 49%
Total Cell Count [3]: 374
Population Apoptotic (%) [4]: 63%
Population Fragmented Nuclei (%) [4]: 5%
Population Healthy Nuclei (%) [4]: 73%
Population Hoechst High Intensity Objects (%) [4]: 12%
Population Mitochondria Different-Phenotype (%) [4]: 74%
Population Mitotic Cells (%) [4]: 36%
Population Normal (%) [4]: 87%
Population Pyknosed Nuclei (%) [4]: 21%
Population Tubulin-Different-Phenotype (%) [4]: 26%
Total Cell Count [4]: 325
Population Apoptotic (%) [5]: 26%
Population Fragmented Nuclei (%) [5]: 11%
Population Healthy Nuclei (%) [5]: 78%
Population Hoechst High Intensity Objects (%) [5]: 4%
Population Membrane Permeable-Phenotype (%) [5]: 0%
Population Mitochondria Different-Phenotype (%) [5]: 21%
Population Mitotic Cells (%) [5]: 73%
Population Normal (%) [5]: 95%
Population Pyknosed Nuclei (%) [5]: 10%
Population Tubulin-Different-Phenotype (%) [5]: 15%
Total Cell Count [5]: 538
Population Apoptotic (%) [6]: 41%
Population Fragmented Nuclei (%) [6]: 7%
Population Healthy Nuclei (%) [6]: 79%
Population Hoechst High Intensity Objects (%) [6]: 6%
Population Mitochondria Different-Phenotype (%) [6]: 38%
Population Mitotic Cells (%) [6]: 58%
Population Normal (%) [6]: 93%
Population Pyknosed Nuclei (%) [6]: 13%
Population Tubulin-Different-Phenotype (%) [6]: 17%
Total Cell Count [6]: 331
Population Apoptotic (%) [7]: 39%
Population Fragmented Nuclei (%) [7]: 5%
Population Healthy Nuclei (%) [7]: 80%
Population Hoechst High Intensity Objects (%) [7]: 7%
Population Membrane Permeable-Phenotype (%) [7]: 0%
Population Mitochondria Different-Phenotype (%) [7]: 61%
Population Mitotic Cells (%) [7]: 60%
Population Normal (%) [7]: 92%
Population Pyknosed Nuclei (%) [7]: 14%
Population Tubulin-Different-Phenotype (%) [7]: 38%
Total Cell Count [7]: 447
Population Apoptotic (%) [8]: 50%
Population Fragmented Nuclei (%) [8]: 6%
Population Healthy Nuclei (%) [8]: 77%
Population Hoechst High Intensity Objects (%) [8]: 14%
Population Mitochondria Different-Phenotype (%) [8]: 56%
Population Mitotic Cells (%) [8]: 50%
Population Normal (%) [8]: 85%
Population Pyknosed Nuclei (%) [8]: 15%
Population Tubulin-Different-Phenotype (%) [8]: 22%
Total Cell Count [8]: 354
Population Apoptotic (%) [9]: 17%
Population Fragmented Nuclei (%) [9]: 12%
Population Healthy Nuclei (%) [9]: 80%
Population Hoechst High Intensity Objects (%) [9]: 3%
Population Membrane Permeable-Phenotype (%) [9]: 2%
Population Mitochondria Different-Phenotype (%) [9]: 17%
Population Mitotic Cells (%) [9]: 82%
Population Normal (%) [9]: 96%
Population Pyknosed Nuclei (%) [9]: 7%
Population Tubulin-Different-Phenotype (%) [9]: 13%
Total Cell Count [9]: 897
Population Apoptotic (%) [10]: 37%
Population Fragmented Nuclei (%) [10]: 9%
Population Healthy Nuclei (%) [10]: 79%
Population Hoechst High Intensity Objects (%) [10]: 5%
Population Membrane Permeable-Phenotype (%) [10]: 0%
Population Mitochondria Different-Phenotype (%) [10]: 23%
Population Mitotic Cells (%) [10]: 62%
Population Normal (%) [10]: 94%
Population Pyknosed Nuclei (%) [10]: 10%
Population Tubulin-Different-Phenotype (%) [10]: 9%
Total Cell Count [10]: 476
Population Apoptotic (%) [11]: 41%
Population Fragmented Nuclei (%) [11]: 10%
Population Healthy Nuclei (%) [11]: 79%
Population Hoechst High Intensity Objects (%) [11]: 8%
Population Membrane Permeable-Phenotype (%) [11]: 1%
Population Mitochondria Different-Phenotype (%) [11]: 36%
Population Mitotic Cells (%) [11]: 58%
Population Normal (%) [11]: 91%
Population Pyknosed Nuclei (%) [11]: 10%
Population Tubulin-Different-Phenotype (%) [11]: 18%
Total Cell Count [11]: 595
Population Apoptotic (%) [12]: 58%
Population Fragmented Nuclei (%) [12]: 16%
Population Healthy Nuclei (%) [12]: 72%
Population Hoechst High Intensity Objects (%) [12]: 17%
Population Membrane Permeable-Phenotype (%) [12]: 0%
Population Mitotic Cells (%) [12]: 41%
Population Normal (%) [12]: 82%
Population Pyknosed Nuclei (%) [12]: 11%
Population Tubulin-Different-Phenotype (%) [12]: 13%
Total Cell Count [12]: 504

CC[C@H]1OC(=O)[C@H](C)[C@@H](O[C@H]2C[C@@](C)(OC)[C@@H](O)[C@H](C)O2)[C@H](C)[C@@H](O[C@@H]2O[C@H](C)C[C@H](N(C)C)[C@H]2O)[C@@]2(C)CC(C)=C(O2)[C@H](C)[C@@H](O)[C@]1(C)O
Population Apoptotic (%) [1]: 35%
Population Fragmented Nuclei (%) [1]: 8%
Population Healthy Nuclei (%) [1]: 74%
Population Hoechst High Intensity Objects (%) [1]: 6%
Population Membrane Permeable-Phenotype (%) [1]: 0%
Population Mitochondria Different-Phenotype (%) [1]: 56%
Population Mitotic Cells (%) [1]: 64%
Population Normal (%) [1]: 93%
Population Pyknosed Nuclei (%) [1]: 17%
Population Tubulin-Different-Phenotype (%) [1]: 41%
Total Cell Count [1]: 367
Population Apoptotic (%) [2]: 45%
Population Fragmented Nuclei (%) [2]: 3%
Population Healthy Nuclei (%) [2]: 84%
Population Hoechst High Intensity Objects (%) [2]: 7%
Population Mitochondria Different-Phenotype (%) [2]: 72%
Population Mitotic Cells (%) [2]: 54%
Population Normal (%) [2]: 92%
Population Pyknosed Nuclei (%) [2]: 11%
Population Tubulin-Different-Phenotype (%) [2]: 27%
Total Cell Count [2]: 300
Population Apoptotic (%) [3]: 55%
Population Fragmented Nuclei (%) [3]: 8%
Population Healthy Nuclei (%) [3]: 71%
Population Hoechst High Intensity Objects (%) [3]: 13%
Population Membrane Permeable-Phenotype (%) [3]: 0%
Population Mitochondria Different-Phenotype (%) [3]: 87%
Population Mitotic Cells (%) [3]: 44%
Population Normal (%) [3]: 86%
Population Pyknosed Nuclei (%) [3]: 19%
Population Tubulin-Different-Phenotype (%) [3]: 76%
Total Cell Count [3]: 383
Population Apoptotic (%) [4]: 56%
Population Fragmented Nuclei (%) [4]: 11%
Population Healthy Nuclei (%) [4]: 72%
Population Hoechst High Intensity Objects (%) [4]: 10%
Population Mitochondria Different-Phenotype (%) [4]: 91%
Population Mitotic Cells (%) [4]: 43%
Population Normal (%) [4]: 89%
Population Pyknosed Nuclei (%) [4]: 16%
Population Tubulin-Different-Phenotype (%) [4]: 77%
Total Cell Count [4]: 217
Population Apoptotic (%) [5]: 20%
Population Fragmented Nuclei (%) [5]: 8%
Population Healthy Nuclei (%) [5]: 78%
Population Hoechst High Intensity Objects (%) [5]: 3%
Population Membrane Permeable-Phenotype (%) [5]: 0%
Population Mitochondria Different-Phenotype (%) [5]: 35%
Population Mitotic Cells (%) [5]: 79%
Population Normal (%) [5]: 96%
Population Pyknosed Nuclei (%) [5]: 13%
Population Tubulin-Different-Phenotype (%) [5]: 24%
Total Cell Count [5]: 493
Population Apoptotic (%) [6]: 35%
Population Hoechst High Intensity Objects (%) [6]: 6%
Population Mitochondria Different-Phenotype (%) [6]: 49%
Population Mitotic Cells (%) [6]: 64%
Population Normal (%) [6]: 93%
Population Pyknosed Nuclei (%) [6]: 12%
Population Tubulin-Different-Phenotype (%) [6]: 22%
Total Cell Count [6]: 371
Population Apoptotic (%) [7]: 42%
Population Fragmented Nuclei (%) [7]: 9%
Population Healthy Nuclei (%) [7]: 75%
Population Hoechst High Intensity Objects (%) [7]: 11%
Population Membrane Permeable-Phenotype (%) [7]: 0%
Population Mitochondria Different-Phenotype (%) [7]: 74%
Population Mitotic Cells (%) [7]: 57%
Population Normal (%) [7]: 88%
Population Pyknosed Nuclei (%) [7]: 15%
Population Tubulin-Different-Phenotype (%) [7]: 75%
Total Cell Count [7]: 499
Population Apoptotic (%) [8]: 70%
Population Fragmented Nuclei (%) [8]: 10%
Population Healthy Nuclei (%) [8]: 71%
Population Hoechst High Intensity Objects (%) [8]: 10%
Population Mitochondria Different-Phenotype (%) [8]: 87%
Population Mitotic Cells (%) [8]: 29%
Population Normal (%) [8]: 89%
Population Pyknosed Nuclei (%) [8]: 18%
Population Tubulin-Different-Phenotype (%) [8]: 80%
Total Cell Count [8]: 254
Population Apoptotic (%) [9]: 30%
Population Fragmented Nuclei (%) [9]: 12%
Population Healthy Nuclei (%) [9]: 76%
Population Hoechst High Intensity Objects (%) [9]: 8%
Population Membrane Permeable-Phenotype (%) [9]: 0%
Population Mitochondria Different-Phenotype (%) [9]: 28%
Population Mitotic Cells (%) [9]: 69%
Population Normal (%) [9]: 91%
Population Pyknosed Nuclei (%) [9]: 11%
Population Tubulin-Different-Phenotype (%) [9]: 21%
Total Cell Count [9]: 718
Population Apoptotic (%) [10]: 21%
Population Healthy Nuclei (%) [10]: 78%
Population Hoechst High Intensity Objects (%) [10]: 6%
Population Mitochondria Different-Phenotype (%) [10]: 34%
Population Mitotic Cells (%) [10]: 78%
Population Normal (%) [10]: 93%
Population Pyknosed Nuclei (%) [10]: 9%
Population Tubulin-Different-Phenotype (%) [10]: 20%
Total Cell Count [10]: 584
Population Apoptotic (%) [11]: 50%
Population Fragmented Nuclei (%) [11]: 12%
Population Healthy Nuclei (%) [11]: 74%
Population Hoechst High Intensity Objects (%) [11]: 10%
Population Membrane Permeable-Phenotype (%) [11]: 1%
Population Mitochondria Different-Phenotype (%) [11]: 61%
Population Mitotic Cells (%) [11]: 50%
Population Normal (%) [11]: 89%
Population Pyknosed Nuclei (%) [11]: 12%
Population Tubulin-Different-Phenotype (%) [11]: 56%
Total Cell Count [11]: 671
Population Apoptotic (%) [12]: 53%
Population Healthy Nuclei (%) [12]: 75%
Population Hoechst High Intensity Objects (%) [12]: 12%
Population Membrane Permeable-Phenotype (%) [12]: 0%
Population Mitochondria Different-Phenotype (%) [12]: 84%
Population Mitotic Cells (%) [12]: 46%
Population Normal (%) [12]: 87%
Population Pyknosed Nuclei (%) [12]: 11%
Population Tubulin-Different-Phenotype (%) [12]: 73%
Total Cell Count [12]: 300
